Some results are limits rather than exact numbers.

The text below walks through data of ChEMBL document CHEMBL2380248, “Matrix metalloproteinase inhibitors based on the 3-mercaptopyrrolidine core” (J Med Chem, 2013).

A short description of data set [1]: Cytotoxicity against human MSC assessed as cell killing up to 100 uM after 24 hrs by trypan blue staining-based hemocytometric analysis relative to control. Put shortly: (§1)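 Low-passage hMSCs grown in αMEM with L-glutamine, penicillin, streptomycin, 20% FBS at 37°C, 5% CO2; fed every three days to 75% confluency, then given fresh media with inhibitor (log panel 1 μM to 100 μM, constant final DMSO) for 24 h. Cells washed with PBS, trypsinized, pelleted, Trypan Blue counted by hemocytometer; normalized to control, triplicate, mean ± SEM; >20% killing deemed cytotoxic.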

The target in data set [2] is 72 kDa type IV collagenase (Homo sapiens, UniProt P08253). Description: Inhibition of MMP-2 (unknown origin) using Mca-PLGLDpa-AR-NH2 as substrate preincubated for 30 mins by fluorescence assay. The following applies: read-out: Ki(app). Put shortly: (§2)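 Fluorogenic assay at 25°C in 50 mM HEPES pH 7.5, 10 mM CaCl2, 200 mM NaCl, 0.01% Brij-35, 5 μM TCEP. Inhibitor in DMSO preincubated 30 min with enzyme (0.2–7 nM), then started with Mca-PLGLDpa-AR-NH2 (4 μL of […] in 50% DMSO); product release followed at λex 328/λem 393 nm.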

Data set [3] concerns the target T1, Matrilysin (Homo sapiens, UniProt P09237).
T1 sequence (P09237 whole entry): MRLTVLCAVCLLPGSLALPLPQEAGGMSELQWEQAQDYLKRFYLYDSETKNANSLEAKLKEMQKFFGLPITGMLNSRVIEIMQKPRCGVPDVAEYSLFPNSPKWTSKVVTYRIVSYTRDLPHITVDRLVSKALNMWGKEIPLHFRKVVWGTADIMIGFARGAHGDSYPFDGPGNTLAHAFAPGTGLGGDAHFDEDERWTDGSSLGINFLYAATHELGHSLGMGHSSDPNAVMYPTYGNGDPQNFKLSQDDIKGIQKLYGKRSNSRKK
The data set is described as follows: Inhibition of MMP-7 (unknown origin) using Mca-PLGLDpa-AR-NH2 as substrate preincubated for 30 mins by fluorescence assay. The following applies: read-out: Ki(app). Put shortly: as §2

A short description of data set [4]: Stability of the compound in alpha-modified minimum essential medium at 10000 x IC50 up to 72 hrs in presence of fetal bovine serum. It is filed as ADME. The settings on record: cattle. Put shortly:
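Aliquots then incubated 30 min with MMP-9 (final ~1 nM) in HEPES buffer before substrate addition; relative rates (νi/νo) taken in triplicate and plotted versus time; mean ± SEM.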

The nature of data set [5]: Cytotoxicity against human MSC assessed as reduction in cell number at 100 uM after 24 hrs by trypan blue staining-based hemocytometric analysis relative to control. Further details: scale not given: the % may be the effect or the level left. Put shortly: as §1
The target in data set [6] is Collagenase 3 (Homo sapiens, UniProt P45452). The data set is described as follows: Inhibition of MMP-13 (unknown origin) using Mca-PLGLDpa-AR-NH2 as substrate preincubated for 30 mins by fluorescence assay. The settings on record: read-out: Ki(app). Put shortly:
as §2

The target of data set [7] is Matrix metalloproteinase-9 (Homo sapiens, UniProt P14780). Description: Inhibition of MMP-9 (unknown origin) using Mca-PLGLDpa-AR-NH2 as substrate preincubated for 30 mins by fluorescence assay. The following applies: read-out: Ki(app). Put shortly: as §2
The target of data set [8] is Matrix metalloproteinase-14 (Homo sapiens, UniProt P50281). The data set is described as follows: Inhibition of MMP-14 (unknown origin) using Mca-PLGLDpa-AR-NH2 as substrate preincubated for 30 mins by fluorescence assay. The settings on record: read-out: Ki(app). The procedure, abridged: as §2
The target in data set [9] is T2, Interstitial collagenase (Homo sapiens, UniProt P03956).
T2 sequence (P03956 whole entry): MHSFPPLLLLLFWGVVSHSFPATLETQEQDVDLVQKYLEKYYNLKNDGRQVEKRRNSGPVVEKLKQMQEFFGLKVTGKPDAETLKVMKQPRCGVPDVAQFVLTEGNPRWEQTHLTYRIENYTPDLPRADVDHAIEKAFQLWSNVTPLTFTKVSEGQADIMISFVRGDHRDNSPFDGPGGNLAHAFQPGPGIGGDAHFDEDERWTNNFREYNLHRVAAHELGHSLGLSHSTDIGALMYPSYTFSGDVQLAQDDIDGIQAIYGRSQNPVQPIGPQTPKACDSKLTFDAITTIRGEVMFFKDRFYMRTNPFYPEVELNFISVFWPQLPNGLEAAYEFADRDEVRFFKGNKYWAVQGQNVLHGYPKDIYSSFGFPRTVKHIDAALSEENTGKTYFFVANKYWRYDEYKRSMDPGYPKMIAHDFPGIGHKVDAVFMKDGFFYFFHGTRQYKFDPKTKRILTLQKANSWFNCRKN
The data set is described as follows: Inhibition of MMP-1 (unknown origin) using Mca-PLGLDpa-AR-NH2 as substrate preincubated for 30 mins by fluorescence assay. The following applies: read-out: Ki(app). The procedure, abridged: as §2

Chain of Matrix metalloproteinase-9 (P14780 whole entry): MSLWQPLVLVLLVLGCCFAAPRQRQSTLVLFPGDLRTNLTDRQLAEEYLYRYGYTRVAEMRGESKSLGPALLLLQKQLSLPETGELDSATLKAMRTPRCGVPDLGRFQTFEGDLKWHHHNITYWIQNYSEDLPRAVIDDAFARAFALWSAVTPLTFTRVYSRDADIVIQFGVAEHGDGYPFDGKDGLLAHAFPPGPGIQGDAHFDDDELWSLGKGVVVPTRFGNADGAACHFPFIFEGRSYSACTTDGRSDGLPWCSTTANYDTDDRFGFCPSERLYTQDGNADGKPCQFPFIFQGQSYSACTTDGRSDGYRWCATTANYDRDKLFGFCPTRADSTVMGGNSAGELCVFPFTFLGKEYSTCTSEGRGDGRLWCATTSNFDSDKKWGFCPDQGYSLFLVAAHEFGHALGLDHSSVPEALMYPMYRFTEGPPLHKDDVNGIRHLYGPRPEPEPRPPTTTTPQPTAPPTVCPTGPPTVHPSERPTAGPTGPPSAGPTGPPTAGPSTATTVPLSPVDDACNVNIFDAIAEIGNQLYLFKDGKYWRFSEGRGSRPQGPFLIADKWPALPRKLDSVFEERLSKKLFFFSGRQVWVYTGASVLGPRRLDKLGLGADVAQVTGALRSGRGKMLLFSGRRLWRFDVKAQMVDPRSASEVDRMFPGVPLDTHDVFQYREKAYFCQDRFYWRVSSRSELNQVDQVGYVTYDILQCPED
Chain of 72 kDa type IV collagenase (P08253 whole entry): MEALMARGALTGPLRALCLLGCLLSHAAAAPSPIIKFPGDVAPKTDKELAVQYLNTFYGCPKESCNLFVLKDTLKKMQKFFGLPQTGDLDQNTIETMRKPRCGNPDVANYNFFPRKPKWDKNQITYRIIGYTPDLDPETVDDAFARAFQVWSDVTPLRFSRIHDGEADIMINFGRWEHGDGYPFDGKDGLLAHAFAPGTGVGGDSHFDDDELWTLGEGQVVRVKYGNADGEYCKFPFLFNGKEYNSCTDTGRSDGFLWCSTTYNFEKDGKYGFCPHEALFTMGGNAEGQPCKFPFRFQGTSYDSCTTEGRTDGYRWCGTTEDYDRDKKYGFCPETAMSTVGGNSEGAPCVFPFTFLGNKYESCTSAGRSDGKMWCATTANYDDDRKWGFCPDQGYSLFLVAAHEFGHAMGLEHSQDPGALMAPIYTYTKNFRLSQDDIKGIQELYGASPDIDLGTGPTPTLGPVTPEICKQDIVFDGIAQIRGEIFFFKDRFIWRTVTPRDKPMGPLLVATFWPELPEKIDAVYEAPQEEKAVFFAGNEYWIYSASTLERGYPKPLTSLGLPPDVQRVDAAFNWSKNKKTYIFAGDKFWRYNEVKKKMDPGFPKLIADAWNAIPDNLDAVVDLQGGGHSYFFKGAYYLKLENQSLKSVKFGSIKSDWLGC

With `O=S(=O)(N[C@H]1CCC[C@@H]1S)c1ccc(Oc2ccccc2)cc1` (racemic), the Activity result is on record as “<= 20%” in data set [1] and 40% in data set [5]. In addition, the Ki in data set [2] was 18 nM; in data set [3] it was over 20000 nM; in [6] it was 15 nM; in data set [7], 25 nM; in data set [8], 18 nM; in data set [9], 3400 nM. Moreover, the Stability entry in data set [4] was “Stable”.
